In ChEMBL document CHEMBL3046158, “Design, synthesis, and fungicidal activity of macrolactones and macrolactams with a sulfonamide side chain” (J Agric Food Chem, 2008):
≈ marks a conversion by molar mass, not a printed value.

tested on: Rhizoctonia solani; assay: Fungicidal activity against Rhizoctonia solani assessed as inhibition of mycelium growth by mycelium growth rate test; type: functional, organism-based
In short: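 Mycelial growth rate test on Rhizoctonia solani. Inhibition rates measured at 100, 50, 25, 12.5 and 6.25 µg/mL.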

Structure (SMILES) | EC50 [µg/mL]
O=C1CCCCCCCCCCC(NS(=O)(=O)c2ccccc2)CCCO1 (configuration not stated) | 2.4 (≈ 6.07 µM)
Cc1ccc(S(=O)(=O)NC2CCCCCCCCCCC(=O)OCCC2)cc1 (configuration not stated) | 3.7 (≈ 9.03 µM)
O=C1CCCCCCCCCCC(NS(=O)(=O)c2ccc(Cl)cc2)CCCO1 (configuration not stated) | 3.3 (≈ 7.67 µM)
O=C1CCCCCCCCCCC(NS(=O)(=O)c2cccc([N+](=O)[O-])c2)CCCO1 (configuration not stated) | 18.7 (≈ 42.4 µM)
O=C1CCCCCCCCCCC(NS(=O)(=O)c2cc(Cl)ccc2Cl)CCCO1 (configuration not stated) | 28.4 (≈ 61.1 µM)
O=C1CCCCCCCCCCC(NS(=O)(=O)c2ccc(F)cc2)CCCO1 (configuration not stated) | 4.5 (≈ 10.9 µM)
O=C1CCCCCCCCCCC(NS(=O)(=O)c2ccccc2Cl)CCCO1 (configuration not stated) | 25 (≈ 58.1 µM)
O=C1CCCCCCCCCCC(NS(=O)(=O)c2ccccc2[N+](=O)[O-])CCCO1 (configuration not stated) | 22.3 (≈ 50.6 µM)
COC(=O)c1ccccc1S(=O)(=O)NC1CCCCCCCCCCC(=O)OCCC1 (configuration not stated) | 20.9 (≈ 46.1 µM)
O=C1CCCCCCCCCCC(NS(=O)(=O)c2cccs2)CCCO1 (configuration not stated) | 5.1 (≈ 12.7 µM)
O=C1CCCCCCCCCCC(NS(=O)(=O)Cc2ccccc2)CCCO1 (configuration not stated) | 52.4 (≈ 128 µM)
CS(=O)(=O)NC1CCCCCCCCCCC(=O)OCCC1 (configuration not stated) | 12.2 (≈ 36.6 µM)
CC1CCC(NS(=O)(=O)c2ccccc2)CCCCCCCCCCC(=O)O1 (configuration not stated) | 51.3 (≈ 125 µM)
Cc1ccc(S(=O)(=O)NC2CCCCCCCCCCC(=O)OC(C)CC2)cc1 (configuration not stated) | 57 (≈ 135 µM)
CC1CCC(NS(=O)(=O)c2ccc(Cl)cc2)CCCCCCCCCCC(=O)O1 (configuration not stated) | 69.6 (≈ 157 µM)
CC1CCC(NS(=O)(=O)c2cccc([N+](=O)[O-])c2)CCCCCCCCCCC(=O)O1 (configuration not stated) | 86 (≈ 189 µM)
CC1CCC(NS(=O)(=O)c2cc(Cl)ccc2Cl)CCCCCCCCCCC(=O)O1 (configuration not stated) | 30 (≈ 62.7 µM)
CC1CCC(NS(=O)(=O)c2ccc(F)cc2)CCCCCCCCCCC(=O)O1 (configuration not stated) | 25.1 (≈ 58.7 µM)
CC1CCC(NS(=O)(=O)c2ccccc2Cl)CCCCCCCCCCC(=O)O1 (configuration not stated) | 37.9 (≈ 85.4 µM)
CC1CCC(NS(=O)(=O)c2ccccc2[N+](=O)[O-])CCCCCCCCCCC(=O)O1 (configuration not stated) | 93.3 (≈ 205 µM)
COC(=O)c1ccccc1S(=O)(=O)NC1CCCCCCCCCCC(=O)OC(C)CC1 (configuration not stated) | 53.4 (≈ 114 µM)

Structure (SMILES) | EC50 [µg/mL]
CC1CCC(NS(=O)(=O)c2cccs2)CCCCCCCCCCC(=O)O1 (configuration not stated) | 20.3 (≈ 48.8 µM)
CC1CCC(NS(=O)(=O)Cc2ccccc2)CCCCCCCCCCC(=O)O1 (configuration not stated) | 28.2 (≈ 66.6 µM)
CC1CCC(NS(C)(=O)=O)CCCCCCCCCCC(=O)O1 (configuration not stated) | 56.4 (≈ 162 µM)
O=C1CCCCCCCCCCC(NS(=O)(=O)c2ccccc2)CCCN1 (configuration not stated) | 55.3 (≈ 140 µM)
Cc1ccc(S(=O)(=O)NC2CCCCCCCCCCC(=O)NCCC2)cc1 (configuration not stated) | 13.4 (≈ 32.8 µM)
O=C1CCCCCCCCCCC(NS(=O)(=O)c2ccc(Cl)cc2)CCCN1 (configuration not stated) | 19.6 (≈ 45.7 µM)
O=C1CCCCCCCCCCC(NS(=O)(=O)c2cccc([N+](=O)[O-])c2)CCCN1 (configuration not stated) | 27.6 (≈ 62.8 µM)
O=C1CCCCCCCCCCC(NS(=O)(=O)c2cc(Cl)ccc2Cl)CCCN1 (configuration not stated) | 30.4 (≈ 65.6 µM)
O=C1CCCCCCCCCCC(NS(=O)(=O)c2ccc(F)cc2)CCCN1 (configuration not stated) | 36.7 (≈ 89 µM)
O=C1CCCCCCCCCCC(NS(=O)(=O)c2ccccc2Cl)CCCN1 (configuration not stated) | 59.5 (≈ 139 µM)
O=C1CCCCCCCCCCC(NS(=O)(=O)c2ccccc2[N+](=O)[O-])CCCN1 (configuration not stated) | 21.5 (≈ 48.9 µM)
COC(=O)c1ccccc1S(=O)(=O)NC1CCCCCCCCCCC(=O)NCCC1 (configuration not stated) | 12.8 (≈ 28.3 µM)
O=C1CCCCCCCCCCC(NS(=O)(=O)c2cccs2)CCCN1 (configuration not stated) | 18.3 (≈ 45.7 µM)
O=C1CCCCCCCCCCC(NS(=O)(=O)Cc2ccccc2)CCCN1 (configuration not stated) | 8.1 (≈ 19.8 µM)
CS(=O)(=O)NC1CCCCCCCCCCC(=O)NCCC1 (configuration not stated) | 45.1 (≈ 136 µM)
O=C1CCCCCCCCCCCN1CCNS(=O)(=O)c1ccccc1 | 11.6 (≈ 30.5 µM)
Cc1ccc(S(=O)(=O)NCCN2CCCCCCCCCCCC2=O)cc1 | 8.8 (≈ 22.3 µM)
O=C1CCCCCCCCCCCN1CCNS(=O)(=O)c1ccc(Cl)cc1 | 18.7 (≈ 45.1 µM)
O=C1CCCCCCCCCCCN1CCNS(=O)(=O)c1cccc([N+](=O)[O-])c1 | 10.7 (≈ 25.1 µM)
O=C1CCCCCCCCCCCN1CCNS(=O)(=O)c1cc(Cl)ccc1Cl | 5.3 (≈ 11.8 µM)
COC(=O)Nc1nc2ccccc2[nH]1 [CARBENDAZIM] | 1.5 (≈ 7.85 µM)
